Data from ChEMBL document CHEMBL1123476, “Synthesis of congeners and prodrugs of the benzene maleimide photoadduct mitindomide as potential antitumor agents. 2” (J Med Chem, 1986).
Several values for one entry are separate records, joined by “and”; a condition that tells them apart may be missing. Identical values can stand only once.

Assays:
[1] = Solubility was determined; INS= less than 0.1; format: physicochemical
[2] = system: P388; assay: Compound was tested for antitumor activity in P-388 lymphocytic leukemia system at 200 mg/kg dose levels per injection; 5/6; format: functional, Mus musculus
Method in brief: (§1)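 P-388 leukemia in animals, Q01D×09 schedule: dose given daily for 9 days, in mg/kg per injection. Read-outs are survivors on day 4 (live/total animals), body-weight difference test minus control (g), and % T/C (median lifetime of treated ÷ median lifetime of controls × 100). Some compounds were tested in independent runs at different times.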

[3] = system: P388; assay: Compound was tested for antitumor activity in P-388 lymphocytic leukemia system at 100 mg/kg dose levels per injection; 5/6; format: functional, Mus musculus; method in brief: as §1
[4] = system: P388; assay: (§2) Antitumor activity in P-388 lymphocytic leukemia system at 100 mg/kg dose levels per injection.; format: functional, Mus musculus
Method in brief: (§3)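 P-388 leukemia in vivo, dosed Q01D×09 (one injection daily for 9 days, mg/kg per injection). Activity is %T/C, the median lifetime of treated animals divided by that of controls, ×100. Live animals on day 4 were counted against the total (survivors day 4). Repeat tests were done independently at different times.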

[5] = system: P388; assay: (§4) Antitumor activity in P-388 lymphocytic leukemia system at 50 mg/kg dose levels per injection.; format: functional, Mus musculus; method in brief: as §1
[6] = system: P388; assay: Compound was tested for antitumor activity in P-388 lymphocytic leukemia system at 25 mg/kg dose levels per injection; 6/6; format: functional, Mus musculus; method in brief: as §1
[7] = system: P388; assay: (§5) Antitumor activity in P-388 lymphocytic leukemia system at 200 mg/kg dose levels per injection.; format: functional, Mus musculus; method in brief: as §3
[8] = system: P388; assay: Antitumor activity in P-388 lymphocytic leukemia system at 25 mg/kg dose levels per injection; format: functional, Mus musculus; method in brief: as §3
[9] = system: P388; assay: Compound was tested for antitumor activity in P-388 lymphocytic leukemia system at 25 mg/kg dose levels per injection; format: functional, Mus musculus; method in brief: as §3
[10] = system: P388; assay: as §4; format: functional, Mus musculus; method in brief: as §3; remark: listed apart in the source
[11] = system: P388; assay: Compound was tested for antitumor activity in P-388 lymphocytic leukemia system at 200 mg/kg dose levels per injection; format: functional, Mus musculus; method in brief: as §3
[12] = system: P388; assay: as §5; format: functional, Mus musculus; method in brief: as §1; remark: listed apart in the source
[13] = system: P388; assay: as §2; format: functional, Mus musculus; method in brief: as §1; remark: listed apart in the source
[14] = system: P388; assay: Compound was tested for antitumor activity in P-388 lymphocytic leukemia system at 200 mg/kg dose levels per injection.; format: functional, organism-based; set-up: dose 200 mg/kg; details: Mus musculus; method in brief: as §3
[15] = system: P388; assay: Compound was tested for antitumor activity in P-388 lymphocytic leukemia system. at 400 mg/kg dose levels per injection; Toxic; format: functional, organism-based; set-up: dose 400 mg/kg; details: Mus musculus; method in brief: as §3
[16] = system: P388; assay: Antitumor activity in P-388 lymphocytic leukemia system at 25 mg/kg dose levels per injection.; format: functional, Mus musculus; method in brief: as §1
[17] = system: P388; assay: Compound was tested for antitumor activity in P-388 lymphocytic leukemia system at 400 mg/kg dose levels per injection; 3/6; format: functional, Mus musculus; method in brief: as §1
[18] = system: P388; assay: Antitumor activity in P-388 lymphocytic leukemia system and the difference in body weight was calculated at 200 mg/kg dose levels per injection.; format: functional, Mus musculus; details: 200 mg/kg
[19] = system: P388; assay: Antitumor activity in P-388 lymphocytic leukemia system and the difference in body weight was calculated at 25 mg/kg dose levels per injection.; format: functional, Mus musculus
[20] = system: P388; assay: Compound was tested for antitumor activity in P-388 lymphocytic leukemia system and the difference in body weight was calculated at 400 mg/kg dose levels per injection; format: functional, Mus musculus
[21] = system: P388; assay: Antitumor activity in P-388 lymphocytic leukemia system and the difference in body weight was calculated at 50 mg/kg dose levels per injection.; format: functional, Mus musculus
[22] = system: P388; assay: Compound was tested for antitumor activity in P-388 lymphocytic leukemia system at 200 mg/kg dose levels per injection; 0/6; format: functional, Mus musculus; method in brief: as §1
[23] = system: P388; assay: Compound was tested for antitumor activity in P-388 lymphocytic leukemia system at 400 mg/kg dose levels per injection; 6/6; format: functional, Mus musculus; method in brief: as §1
[24] = system: P388; assay: Compound was tested for antitumor activity in P-388 lymphocytic leukemia system. at 400 mg/kg dose levels per injection; format: functional, Mus musculus; method in brief: as §3
[25] = system: P388; assay: Compound was tested for antitumor activity in P-388 lymphocytic leukemia system at 400 mg/kg dose levels per injection; format: functional, Mus musculus; method in brief: as §3
[26] = system: P388; assay: Compound was tested for antitumor activity in P-388 lymphocytic leukemia system at 400 mg/kg dose levels per injection; 5/6; format: functional, Mus musculus; method in brief: as §1
[27] = system: P388; assay: Antitumor activity in P-388 lymphocytic leukemia system and the difference in body weight calculated at 100 mg/kg dose levels per injection.; format: functional, Mus musculus; details: 100 mg/kg

SMILES | Solubility [1] | T/C [4] | Weight difference [4] | Survivors at day 4 [5] | T/C [7] | T/C [10] | Weight difference [10] | Weight difference [11] | Survivors at day 4 [12] | Survivors at day 4 [13] | T/C ([4]; 100 mg/kg) | T/C ([10]; 50 mg/kg) | Survivors at day 4 [16] | T/C ([7]; 200 mg/kg) | other results
O=C1NC(=O)C2C3C=CC(C12)C1C(=O)NC(=O)C31 (stereo unspecified) | Insoluble | 97% | -2.4 g | 6 | 92% | 100% | -1.1 g | -4.3 g |  |  |  |  |  |  | Survivors at day 4 [2]: 5; Survivors at day 4 [3]: 5; Survivors at day 4 [6]: 6; T/C [8]: 105%; Weight difference [9]: -0.7 g
CCOC(=O)N1C(=O)C2C3CCC(C2C1=O)C1C2C(=O)N(C(=O)OCC)C(=O)C2C31 (stereo unspecified) | Insoluble |  |  | 6 | 222% |  |  |  | 6 | 6 | 157% and 142% | 127% and 115% |  |  | Survivors at day 4 [2]: 5; Weight difference ([4]; 100 mg/kg): -1.2 g and -2.2 g; Survivors at day 4 [6]: 6; T/C [14]: Toxic; T/C ([8]; 25 mg/kg): 111% and 104%; Weight difference ([9]; 25 mg/kg): -0.5 g and -0.7 g; Weight difference ([10]; 50 mg/kg): -0.3 g and -0.4 g; Weight difference ([11]; 200 mg/kg): -4 g and -5.2 g
CC(=O)OC(C(=O)O)N1C(=O)C2C3C=CC(C2C1=O)C1C2C(=O)N(C(OC(C)=O)C(=O)O)C(=O)C2C31 (stereo unspecified) |  |  |  | 6 |  | 110% |  |  | 6 | 6 | 123% and 113% |  | 6 | 175% and 125% | T/C [15]: Toxic; Survivors at day 4 [17]: 3; Weight difference [18]: -1.2 g and -0.5 g; Weight difference [19]: 0.2 g; Weight difference [20]: -5.7 g; Weight difference [21]: -0.3 g; T/C [9]: 103%
CCOC(=O)N1C(=O)C2C3C=CC(C2C1=O)C1C2C(=O)N(C(=O)OCC)C(=O)C2C31 (stereo unspecified) | Insoluble |  |  | 6 |  |  |  | -6.5 g | 6 | 6 | 152% and 145% | 135% and 121% | 6 |  | Survivors at day 4 [22]: 0; Weight difference ([4]; 100 mg/kg): -4.6 g and -5.5 g; T/C [14]: Toxic; T/C ([8]; 25 mg/kg): 124% and 116%; Weight difference ([10]; 50 mg/kg): -0.6 g and -0.8 g
CC1=CC2(C)C3C(=O)NC(=O)C3C1C1(C)C3C(=O)NC(=O)C3C21 (stereo unspecified) | Insoluble | 109% | -1.5 g | 6 | 97% | 108% | -0.9 g | -1.8 g | 6 | 6 |  |  |  |  | Survivors at day 4 [23]: 6; T/C [24]: 101%; Weight difference [25]: -5.3 g
O=C1NC(=O)C2C1C(C(=O)O)C1C3C(=O)NC(=O)C3C1C2C(=O)O (stereo unspecified) | Insoluble | 97% | -0.7 g | 6 |  | 94% | 0 g |  | 6 | 6 |  |  |  | 92% and 91% | Survivors at day 4 [23]: 6; T/C [25]: 96%; Weight difference [25]: -0.2 g
CCN(CC)CN1C(=O)C2C3C=CC(C2C1=O)C1C2C(=O)N(CN(CC)CC)C(=O)C2C31 (stereo unspecified) | Insoluble |  |  | 6 |  |  |  |  | 6 | 6 | 117% and 116% | 111% and 102% | 6 | 139% and 125% | Survivors at day 4 [26]: 5; Weight difference [27]: -0.8 g and -0.4 g; Weight difference [18]: -0.7 g and -0.6 g; Weight difference [19]: 0 g; Weight difference [20]: -0.9 g; Weight difference ([21]; 50 mg/kg): -1 g and -0.5 g; T/C [9]: 103%; T/C [24]: 111%
